According to ChEMBL document CHEMBL4020823, “Highly Selective, Potent, and Oral mTOR Inhibitor for Treatment of Cancer as Autophagy Inducer” (J Med Chem, 2018):
The source made the active and inactive calls. The rule behind the calls is not given here.

What was measured:
T47D [1] = assay: Growth inhibition of human T47D cells after 72 hrs by CCK8 assay; format: functional, cell-based
Method in brief: (§1)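 Cells were seeded at 2000–3000 per well and grown 24 h in serum-containing medium. They were then exposed to serially diluted compound for 72 h at 37 °C, 5% CO2. CCK8 reagent was added for 1–4 h and absorbance read at 450 nm. Inhibition = (AC − AS)/(AC − Ab) × 100%. IC50 is the average of at least three independent determinations.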

MDA-MB-231 [2] = assay: Growth inhibition of human MDA-MB-231 cells after 72 hrs by CCK8 assay; format: functional, cell-based; details: MDA-MB-231, 72 h; method in brief: as §1
SK-OV-3 = assay: Growth inhibition of human SKOV3 cells after 72 hrs by CCK8 assay; format: functional, cell-based; details: SK-OV-3, 72 h; method in brief: as §1
Mus musculus = species: Mus musculus; assay: Inhibition of full length recombinant mouse p85alpha/PI3K p110alpha H1047R mutant at 1 uM relative to control
Method in brief: (§2)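 Eurofins KinaseProfiler panel with compound at a single 1 μM concentration. ATP at the Km of each kinase. Result is % inhibition, mean of two independent experiments.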

[3] = molecular target: PI3K p110 beta/p85 alpha (Mus musculus) (UniProt P26450+Q8BTI9); assay: Inhibition of full length recombinant mouse PI3K p110beta/p85alpha at 1 uM relative to control; format: protein-complex assay; method in brief: as §2
[4] = molecular target: PI3K p110 delta/p85 alpha (Mus musculus) (UniProt P26450+O35904); assay: Inhibition of full length recombinant mouse PI3K p110delta/p85alpha at 1 uM relative to control; format: protein-complex assay; method in brief: as §2
[5] = system: PI3-kinase p110-alpha/p85-alpha (Homo sapiens), P27986+P42336 [H1047R]; assay: Inhibition of full length recombinant human p85alpha/PI3K p110alpha H1047R mutant at 1 uM relative to control; method in brief: as §2
Homo sapiens [6] = species: Homo sapiens; assay: Inhibition of full length recombinant human PI3K p110alpha/p65alpha at 1 uM relative to control; method in brief: as §2
T47D [7] = assay: Induction of autophagy in human T47D cells assessed as increase in LC3-2 level at 0.25 to 0.5 uM after 48 hrs by Western blot analysis; format: functional, cell-based
Method in brief: (§3)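 Cells treated with test agents at several concentrations for 2 days (48 h). LC3B-II detected by Western blot on lysates, with β-actin as internal control. Membranes blocked in 5% skim milk, primary antibodies at 4 °C overnight, peroxidase-conjugated anti-mouse or anti-rabbit IgG secondary, ECL detection.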

SiHa = assay: Induction of autophagy in human SiHa cells assessed as increase in LC3-2 level at 0.5 to 1 uM after 48 hrs by Western blot analysis; format: functional, cell-based; method in brief: as §3
MDA-MB-231 [8] = assay: Induction of autophagy in human MDA-MB-231 cells assessed as increase in LC3-2 puncta level after 48 hrs by immunofluorescence staining based microscopic analysis; format: functional, cell-based
Method in brief: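 Cells seeded on glass coverslips in complete 1640 or DMEM and incubated with inhibitors at different concentrations for 48 h. Fixed in 4% paraformaldehyde, permeabilized with 0.15% Triton X-100, blocked in 4% BSA/PBS for 1 h at room temperature. Anti-LC3B (1:200) overnight, then FITC-conjugated secondary, DAPI nuclear stain. LC3B-II puncta viewed by fluorescence microscopy.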

HeLa [9] = assay: Induction of autophagy in human HeLa cells assessed as increase in LC3-2 puncta level after 48 hrs by immunofluorescence staining based microscopic analysis; format: functional, cell-based
Method in brief: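 Cells were grown on glass coverslips and exposed to inhibitor for 48 h. They were fixed in 4% paraformaldehyde, permeabilized with 0.15% Triton X-100 and blocked in 4% BSA/PBS for 1 h. Anti-LC3B was applied overnight at 1:200, followed by FITC secondary and DAPI nuclear stain. LC3B-II puncta were counted by fluorescence microscopy.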

HeLa [10] = assay: Inhibition of mTORC1 in human HeLa cells assessed as reduction in 4E-BP1 phosphorylation at Thr37/46 residues at 0.5 to 1 uM by Western blot analysis; format: cell-based
Method in brief: (§4)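 Cells treated with the indicated concentrations, then whole-cell lysates immunoblotted. mTORC1 activity read as S6 and 4E-BP1 phosphorylation; mTORC2 activity read as AKT Ser473 phosphorylation. Blocking in 5% skim milk, primary antibodies at 4 °C overnight, peroxidase-conjugated secondary, ECL detection.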

Homo sapiens [11] = species: Homo sapiens; assay: Inhibition of mTORC1 in human T47D cells assessed as reduction in 4E-BP1 phosphorylation at Ser65 residues at 0.25 to 0.5 uM by Western blot analysis; format: cell-based; method in brief: as §4
HeLa [12] = assay: Inhibition of mTORC1 in human HeLa cells assessed as reduction in 4E-BP1 phosphorylation at Ser65 residues at 0.5 to 1 uM by Western blot analysis; format: cell-based; method in brief: as §4
Homo sapiens [13] = species: Homo sapiens; assay: Inhibition of mTORC2 in human MDA-MB-231 cells assessed as reduction in AKT phosphorylation at Ser473 residues at 0.25 to 0.5 uM by Western blot analysis; format: cell-based
Method in brief: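 Cells exposed to a range of compound concentrations; whole-cell lysates immunoblotted for phospho-AKT (Ser473) as the mTORC2 readout, alongside S6 and 4E-BP1 phosphorylation for mTORC1. Membranes blocked in 5% skim milk, primary antibodies overnight at 4 °C, peroxidase-conjugated anti-mouse or anti-rabbit IgG secondary, ECL detection. Rapamycin as comparator.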

HeLa [14] = assay: Inhibition of mTORC2 in human HeLa cells assessed as reduction in AKT phosphorylation at Ser473 residues at 0.5 to 1 uM by Western blot analysis; format: cell-based; method in brief: as §4
[15] = AUC (0 to infinity) in Sprague-Dawley rat at 20 mg/kg, iv administered as single dose by HPLC analysis; format: ADME, organism-based; set-up: dose 20 mg/kg, time infinity, route intravenous; details: in vivo
Method in brief: (§5)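 Rats fasted overnight, then given one 20 mg/kg dose either iv or po. Blood was collected and centrifuged at once to obtain plasma. Plasma drug levels were measured by HPLC, and PK parameters were derived from the concentration-time data.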

[16] = Cmax in Sprague-Dawley rat at 20 mg/kg, iv administered as single dose by HPLC analysis; format: ADME, organism-based; set-up: dose 20 mg/kg, route intravenous; details: in vivo; method in brief: as §5
[17] = Cmax in Sprague-Dawley rat at 20 mg/kg, po administered as single dose by HPLC analysis; format: ADME, organism-based; set-up: dose 20 mg/kg, route oral; details: in vivo; method in brief: as §5
[18] = Tmax in Sprague-Dawley rat at 20 mg/kg, po administered as single dose by HPLC analysis; format: ADME, organism-based; details: in vivo
Method in brief: (§6)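 Rats fasted overnight, then given a single 20 mg/kg dose either iv or po. Blood collected and centrifuged immediately to obtain plasma. Plasma drug levels measured by HPLC, and pharmacokinetic parameters derived from both routes.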

[19] = Volume of distribution at steady state in Sprague-Dawley rat at 20 mg/kg, iv administered as single dose by HPLC analysis; format: ADME, organism-based; details: in vivo, read-out: Vdss; method in brief: as §6
Rattus norvegicus = assay: Apparent volume of distribution at steady state in Sprague-Dawley rat at 20 mg/kg, po administered as single dose by HPLC analysis; format: ADME, organism-based; details: in vivo; method in brief: as §5
[20] = Clearance in Sprague-Dawley rat at 20 mg/kg, po administered as single dose by HPLC analysis; format: ADME, organism-based; details: in vivo; method in brief: as §5

IC50 (T47D [1]): 205 nM | IC50 (MDA-MB-231 [2]): 100 nM | IC50 (SK-OV-3): 1850 nM | inhibition (Mus musculus): 7% | inhibition [3]: 5% | inhibition [4]: 4% | inhibition [5]: 2% | inhibition (Homo sapiens [6]): 5% | AUC(0-inf) [15]: 6560 ng·h/mL | Cmax [16]: 4470 ng/mL | Cmax [17]: 807 ng/mL | Tmax [18]: 3 h | Vd [19]: 16.7 L/kg | Vdss(app) (Rattus norvegicus): 21.79 L/kg | CL/F [20]: 58.5 mL/min/kg
SMILES: N#CCN1CCC(n2c(=O)cnc3cnc4ccc(-c5ccc(N)nc5)cc4c32)CC1
Activity (T47D [7]): Active | Activity (SiHa): Active | Activity (MDA-MB-231 [8]): Dose-dependent effect | Activity (HeLa [9]): Dose-dependent effect | inhibition (HeLa [10]): Active | inhibition (Homo sapiens [11]): Active | inhibition (HeLa [12]): Active | inhibition (Homo sapiens [13]): Active | inhibition (HeLa [14]): Active
